Assay: Toxicity liver stage against HepG2, at 10uM
Format: cell-based
Parameters: test concentration 10 uM, cell line HepG2-A16-CD81EGFP
Details: human, HepG2-A16-CD81EGFP cells; read-out: INHIBITION
Outline: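 Uninfected HepG2-A16-CD81EGFP cells, 3 × 10^3 per well, 1536-well, plated on prespotted compound at 10 μM final, parasite-free screening media added to match infected plates; puromycin 10 μM positive, DMSO 0.5% negative; run in parallel with 48 h PbLuc assay at 37 °C, 5% CO2; viability by CellTiter-Glo luminescence, normalized to controls.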

Row | SMILES | cytotoxicity at 10 µM [%]
1 | CSc1ccc(C(=O)C2CCCN(C(=O)CCCn3cncn3)C2)cc1 (stereo not drawn) | 6.26
2 | CSc1ccc(C(=O)C2CCCN(C(=O)CCn3cncn3)C2)cc1 (stereo not drawn) | -12.2
3 | COc1cc(C)c2c(c1C)C[C@H]([C@H](C)C(=O)O)CC2 | -0.95
4 | O=C(NC[C@H]1C[C@@H]2CCN1C[C@@H]2CN1CCOCC1)Nc1ccccc1 | 5.96
5 | COCC(=O)N[C@H](C)c1onc(-c2ccc(Cl)cc2)c1C(=O)O | -5.61
6 | COC(=O)[C@@H]1Cc2ncn(C)c2CN1S(=O)(=O)c1ccc(Cl)cc1 | 4.67
7 | N#Cc1ccc(CN2C[C@@H]3OCC(=O)N[C@@H]3C2)cc1 | -3.01
8 | CCOC(=O)COC1CCN(C(C)=O)CC(=O)N(C)c2ccccc21 (stereo not drawn) | 7.45
9 | COCCNC(=O)c1cc(-n2cccc2)ccc1Cl | -3.45
10 | CC(C)[C@H](NC(=O)N1CCN(c2ccc(Cl)cc2)CC1)C(=O)NC1CC1 | -7.39
11 | CN1C(=O)C(C)(C)COc2cc(NS(=O)(=O)c3ccccc3F)ccc21 | -5.08
12 | CCCS(=O)(=O)c1ccc(N2CCN(c3ccccn3)CC2)nn1 | -82.5
13 | O=C(Nc1cccnc1)c1noc2c1CN(S(=O)(=O)C1CC1)CC2 | 7.06
14 | CS(=O)(=O)N1CCN(c2ccc3ccc(C(=O)NC4CC4)cn23)CC1 | -0.39
15 | Cc1cccc(CN2C(=O)CCC23CCN(Cc2ccoc2)CC3)n1 | 2.82
16 | CN1CCN(C[C@H]2OC[C@@H]3CCN(Cc4ccsc4)C[C@@H]32)CC1 | -2.19
17 | CCN1C(=O)[C@]2(CC[C@@H]3CN(C(=O)Nc4ccc(F)cc4)C[C@@H]32)N=C1C | 3.22
18 | O=C1CC(c2cccnc2)c2c(c(C(=O)O)cn2-c2ccccc2)N1 (stereo not drawn) | 9.92
19 | CCOC(=O)C1CCN(C(=O)Cn2ccc3cc(Br)ccc32)CC1 | -8.23
20 | COC(=O)CNC(=O)CSCc1nc(O)c2c(C)c(C)sc2n1 | 0.562
21 | COCCN1CC[C@]2(CN(C(=O)c3cccs3)C[C@H]2C)C1=O | 3.47
22 | CO[C@H]1CO[C@@]2(CCCN(C(=O)C3=CCCCC3)C2)C1 | -9.95

Row | SMILES | cytotoxicity at 10 µM [%]
23 | CCN(C)c1ncnc2c1CCN(C(=O)c1ccno1)CC2 | -10
24 | CCc1noc(C2CCCCN2C(=O)c2ccoc2C)n1 (stereo not drawn) | 12.5
25 | CC(C)c1cc(C(=O)N2CCC3(CCc4ccccc4C(=O)N3)C2)on1 (stereo not drawn) | 2.53
26 | Cn1cccc1CNCC1CCCn2cc(C(C)(C)C)nc21 (stereo not drawn) | -19.8
27 | CCN(C(=O)Cc1ccc(NCc2ncc[nH]2)cc1)c1ccccc1 | 6.43
28 | COCCn1c(C(=O)NCC(C)C(=O)O)cc2ccccc21 (stereo not drawn) | 2.64
29 | NC(=O)N1CCCC(C(=O)NCCOc2ccc3c(c2)OCO3)C1 (stereo not drawn) | -102
30 | Cc1cc(C(=O)Nc2ccc(-c3nnc(N(C)C)o3)cc2)oc1C | 0.11
31 | Cc1cc(C(NC(=O)CNS(C)(=O)=O)C(C)C)c(C)s1 (stereo not drawn) | 5.2
32 | CC(C)c1noc(CCC(=O)N2CCN(C)CC2c2ccccc2)n1 (stereo not drawn) | -5.3
33 | CNC(=O)CCNC(=O)c1cc(Br)c2c(c1)OCCO2 | 3.82
34 | Cn1cc(N2CCC(NC(=O)c3c(F)cccc3Cl)C2=O)cn1 (stereo not drawn) | 0.91
35 | Cc1ccc(C(=O)N2CCCC(CNS(=O)(=O)C(C)C)C2)cc1 (stereo not drawn) | -1.42
36 | O=C(NCCc1ccccc1Cl)NCC1(O)CCSC1 (stereo not drawn) | -6.17
37 | NC(=O)c1ccc(OCC(=O)NC2CCc3c(F)cccc32)cc1 (stereo not drawn) | 14.4
38 | CC(C)(C)NS(=O)(=O)c1ccccc1CNCc1ccccc1 | 5.74
39 | CCN1CCN(C(=O)C(C)N2CCc3cncnc3C2)CC1 (stereo not drawn) | -10.9
40 | Cc1cc(SC(C)(C)C)ccc1NC(=O)CNC(N)=O | 7.94
41 | CCCNC(=O)CCC(=O)N1CCC(c2n[nH]c(C3CC3)n2)CC1 | -3.82
42 | CNC(=O)COc1cccc(CNCc2c(C)noc2C)c1 | -10.3
43 | COc1cc(C)c(CNC(C)c2nc(C)cs2)cc1OC (stereo not drawn) | 2.58
44 | COc1ccccc1OCC(=O)N1CCN(Cc2noc(C)n2)CC1 | 3.82

Row | SMILES | cytotoxicity at 10 µM [%]
45 | Cc1ccc(C2CSCCN2C(=O)c2ccsc2)o1 (stereo not drawn) | 1.68
46 | Cc1nc(CN2C[C@@H]3CN(C(=O)c4ccncc4)C[C@@H]3C2)cs1 | -108
47 | COCC(=O)NCc1cc(=O)n2c(n1)CN(Cc1ccncc1)CCC2 | -99.9
48 | CNC(=O)N1CC[C@@H]2CN(Cc3cccnc3)S(=O)(=O)[C@@H]2CC1 | 4.4
49 | CCOc1ccc(Cl)cc1C(C(=O)O)N1CCOCC1 (stereo not drawn) | -0.924
50 | CCC(NC(=O)CCNC(=O)c1ccccc1F)c1cc(C)ccn1 (stereo not drawn) | -11.4
51 | CC[C@@]1(O)CCN(C(=O)CCNC(=O)c2ccc(F)cc2)C[C@H]1O | 0.0652
52 | COCCc1noc(-c2cn(Cc3ccc(OC)cc3)nn2)n1 | 5.07
53 | CC(O)c1cn(CC2CCN(C(=O)CN3CCCC3=O)CC2)nn1 (stereo not drawn) | 2.31
54 | O=C(O)C(c1ccc2c(c1)OCO2)N1CCC(O)(c2cccnc2)CC1 (stereo not drawn) | 19.7
55 | CCc1nnc(N2CCN(CCc3ccccc3)C(=O)C2)o1 | -1.01
56 | CCn1c(C2CCCN(C(=O)c3ccc[nH]3)C2)nn(CCN(C)C)c1=O (stereo not drawn) | 2.67
57 | COc1cc(F)c(C(=O)NCc2cc(C)on2)c(F)c1 | -0.376
58 | CCCN1CCC(CC(=O)NCc2cc(C)nn2C)CC1 | -12.4
59 | CCc1ncc(C(=O)NCCN2CCNC2=O)cn1 | 0.069
60 | CCc1ccc(S(=O)(=O)N2CC[C@@](O)(CCOC)[C@H](C)C2)cc1 | 6.8
61 | CCCn1ncc(C(=O)N(C)Cc2n[nH]c3c2CCC3)c1C | 0.213
62 | Cc1ccc(S(=O)(=O)N2C[C@H](C3CC3)[C@@H](N)C2)cc1F | -3.25
63 | CC(C)N1CCOC(CC(=O)N2CCCN(c3ccc(F)cc3)CC2)C1 (stereo not drawn) | -4.66
64 | COc1ccc(C(C(=O)O)N(C)CCN2CCOCC2)c(C)c1 (stereo not drawn) | 2.66
65 | CC(=O)CN1CCC2(CC1)c1ccccc1[C@@H](N1CCSCC1)[C@@H]2O | -27.1
66 | Cc1noc(CN(C)CC2(O)CCCN(CCC3CCCCC3)C2=O)n1 (stereo not drawn) | -3.73

Row | SMILES | cytotoxicity at 10 µM [%]
67 | CN(C)C(=O)c1cccnc1-c1ccc2c(c1)OCO2 | 1.58
68 | CN(Cc1ccccc1)c1ncccc1CNC1CCC1 | 13.5
69 | Cc1nc2ccc(C(=O)N3CCN(CCO)[C@@H]4CS(=O)(=O)C[C@@H]43)cc2o1 | -1.32
70 | O=C(NCCc1ccncc1)c1cccc(S(=O)(=O)NC2CCOC2)c1 (stereo not drawn) | 4.93
71 | CSCCC(=O)N1C[C@@H](C)[C@](O)(C(C)C)C1 | 0.68
72 | CC(C)(C)c1oc(C(N)=O)cc1CN1CCOC(C(F)(F)F)C1 (stereo not drawn) | -4.81
73 | CCc1ccc2nc(C)cc(C(=O)N[C@@H]3C[C@@H](CO)N(C)C3)c2c1 | 2.35
74 | Cc1nc(N2CCCC2)nc(N2CCC(O)(C(=O)O)CC2)c1C | -5.62
75 | CCC(Nc1nccc(C2CCCC2)n1)c1ccccn1 (stereo not drawn) | -126
76 | CCn1c(C)nnc1SCCNc1cc(OC)ncn1 | 5.87
77 | CN1CCN(C(=O)c2cccc(CN3CCOCC3)c2)CC1 | 2.46
78 | CCC(NC1CCCC1)c1ccc(S(C)(=O)=O)cc1 (stereo not drawn) | -3.37
79 | COc1cccc(OC)c1OCCn1c(C)c(C)oc1=O | 9.61
80 | O=C(CN1CCOC1=O)N(Cc1ccccc1)Cc1nccs1 | 0.84
81 | CCS(=O)(=O)N1CCC(c2nnc(CN3CCCC3)n2C2CC2)CC1 | 14.9
82 | COc1ccc(C(=O)Nc2cc(CC(C)C)nn2C)cc1 | -10.6
83 | Cc1cnn(C2CN(CC(=O)NCCc3ccsc3)C2)c1 | -3.86
84 | Cc1nc(C2CCCN2Cc2ccc(S(=O)(=O)N(C)C)o2)no1 (stereo not drawn) | -2.53
85 | Cc1ccc(OCCN2CCN(Cc3cnn(CCO)c3)CC2)cc1 | -2.4
86 | COc1cc(C(=O)NS(=O)(=O)c2cccc(C#N)c2)cc(OC)c1C | -5.02
87 | Cc1cnn(C2CCCN(C(=O)c3cn4ccccc4n3)C2)c1 (stereo not drawn) | -6.35
88 | CC(C)c1nc(C2CCCN2Cc2ccccc2C#N)no1 (stereo not drawn) | -7.62

Row | SMILES | cytotoxicity at 10 µM [%]
89 | O=C(CS(=O)(=O)CC1CCCCC1)NC1CCCCNC1=O (stereo not drawn) | -10.6
90 | CNC(=O)CCCNCc1c(C(C)C)nn(C)c1N(C)C | -12.7
91 | CCOc1ncccc1NC(=O)N1CCCCCC1 | -6.36
92 | CC(=O)N(Cc1ncc(C(C)C)o1)C1CCN(Cc2ncc[nH]2)C1 (stereo not drawn) | -6.02
93 | Cc1nc(C)n(C2CCCN(C(=O)c3ccc(NC4CC4)nc3)C2)n1 (stereo not drawn) | -3.36
94 | Cc1oc(C)c(C(=O)NCc2ccccn2)c1C | -0.729
95 | Cc1nnc2n1CCN(C(=O)c1cc(Cl)c[nH]1)C2 | -5.87
96 | CCc1nnc2n1CCN(C(=O)Cc1csc(-c3ccco3)n1)C2 | -8.7
97 | CCc1nnc2n1CCN(C(=O)c1ccc(C(F)(F)F)nc1C)C2 | -7.28
98 | CCc1nc(CN(CC(N)=O)C(C)C)cs1 | -8.62
99 | CCc1n[nH]c(C2CN(C(=O)c3cnns3)CCO2)n1 (stereo not drawn) | -3.43
100 | Cc1cnn(CC2CCCN2C(=O)c2cccc(-n3cnnn3)c2)c1 (stereo not drawn) | -4.3
101 | COc1cccc(N2C(=O)CC3(CCNCC3)C2=O)c1 | 2.67
102 | c1cncc(-c2noc(C3CN(Cc4cccs4)C3)n2)c1 | -6.87
103 | Cn1cc(N2C(=O)CC[C@@H]3[C@H]2CCN3Cc2nccs2)cn1 | 8.62
104 | c1ccc(CO[C@H]2CC[C@H]3[C@H]2OCCN3Cc2nccs2)nc1 | 5.83
105 | COCCN1C[C@@H]2[C@@H](OC)CCN(Cc3ccco3)[C@@H]2C1 | 2.37
106 | Cc1cnc(N2CC3(CCN(C(=O)c4cccnc4)C3)C2)nc1 | 2.55
107 | Cc1nc(CN2CCO[C@@H]3CN(Cc4ccsc4)C[C@@H]3C2)cs1 | 2.99
108 | O=C(CCn1cncn1)N1C[C@@H]2CC[C@H]1CN(Cc1ccncc1)C2 | 9.53
